ChEMBL document CHEMBL1806459, “Discovery of N-(1-ethylpropyl)-[3-methoxy-5-(2-methoxy-4-trifluoromethoxyphenyl)-6-methyl-pyrazin-2-yl]amine 59 (NGD 98-2): an orally active corticotropin releasing factor-1 (CRF-1) receptor antagonist” (J Med Chem, 2011)

What was measured:
[1] = Drug uptake in rat adipose tissue assessed as radioactivity of labeled compound; assay type: ADME, tissue-based; conditions: in vivo
[2] = Clearance in rat at 3 mg/kg, iv; assay type: ADME, organism-based; design: dose 3 mg/kg, route intravenous; conditions: in vivo
Summary of the method: (§1)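 Rat PK with paired iv and oral dosing, vehicle 2% Vitamin E TPGS. Clearance and Vss from the iv arm; oral bioavailability F from comparing exposure after oral and iv doses.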

[3] = Volume of distribution at steady state in rat at 3 mg/kg, iv; assay type: ADME, organism-based; design: dose 3 mg/kg, route intravenous; conditions: in vivo, read-out: Vdss
Summary of the method: (§2)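 Rat pharmacokinetics: compounds given iv (1 or 3 mg/kg) and po (5 or 10 mg/kg) in 2% Vitamin E TPGS (tocopheryl polyethylene glycol 1000 succinate). Plasma sampled over 24 h for Cmax, Tmax, AUC0–24 h, T1/2, clearance, Vss and oral bioavailability. Brain to plasma ratio also measured.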

[4] = AUC (0 to 24 hrs) in rat at 5 mg/kg, po; assay type: ADME, organism-based; design: time < 24 hr, dose 5 mg/kg, route oral; conditions: plasma
[5] = target: T1, Corticotropin-releasing factor receptor 1 (Homo sapiens, UniProt P34998); assay: Displacement of [125I]-sauvagine from human CRF-1 receptor expressed in human IMR-32 cells after 2 hrs by scintillation counting; assay type: cell-based
T1 sequence (P34998 whole entry): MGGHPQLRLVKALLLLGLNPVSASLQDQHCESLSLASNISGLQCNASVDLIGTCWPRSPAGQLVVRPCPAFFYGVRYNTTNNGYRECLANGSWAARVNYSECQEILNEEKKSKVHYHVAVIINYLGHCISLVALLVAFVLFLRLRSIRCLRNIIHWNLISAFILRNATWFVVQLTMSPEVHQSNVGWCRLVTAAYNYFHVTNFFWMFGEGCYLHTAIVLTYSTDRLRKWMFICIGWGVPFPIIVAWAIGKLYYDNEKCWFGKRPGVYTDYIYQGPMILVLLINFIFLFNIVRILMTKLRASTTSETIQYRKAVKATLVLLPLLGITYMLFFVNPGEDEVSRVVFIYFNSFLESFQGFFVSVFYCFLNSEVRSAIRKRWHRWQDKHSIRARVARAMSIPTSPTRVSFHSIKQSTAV
Summary of the method: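 Competition binding against 125I-sauvagine on membrane preparations from IMR-32 human neuroblastoma cells, which express CRF-1 endogenously. Modified from a published method.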

[6] = Clearance in rat at 5 mg/kg, po; assay type: ADME, organism-based; design: dose 5 mg/kg, route oral; conditions: in vivo
[7] = Half life in rat at 3 mg/kg, iv; assay type: ADME, organism-based; design: dose 3 mg/kg, route intravenous; conditions: in vivo
Summary of the method: (§3)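 Rat PK, intravenous arm of a paired iv/po study. Dosed in 2% Vitamin E TPGS (tocopheryl polyethylene glycol 1000 succinate). Parameters derived from plasma: Cmax, AUC0–24 h, terminal T1/2.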

[8] = Half life in human microsomes; assay type: ADME, Microsome
Summary of the method: (§4)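 Stability in human or rat liver microsomes; half-life (T1/2, min) of compound turnover reported.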

[9] = Cmax in rat at 5 mg/kg, po; assay type: ADME, organism-based; design: dose 5 mg/kg, route oral; conditions: in vivo
[10] = Ratio of drug level in brain to plasma of rat at 3 mg/kg, iv; assay type: ADME, organism-based; design: dose 3 mg/kg, route intravenous; conditions: read-out: BPR; summary of the method: as §2
[11] = Half life in rat microsomes; assay type: ADME, Microsome; summary of the method: as §4
[12] = Tmax in rat at 5 mg/kg, po; assay type: ADME, organism-based; design: dose 5 mg/kg, route oral; conditions: in vivo; summary of the method: as §2
[13] = Half life in rat at 5 mg/kg, po; assay type: ADME, organism-based; design: dose 5 mg/kg, route oral; conditions: in vivo
[14] = Ratio of drug level in brain to plasma of rat at 5 mg/kg, po; assay type: ADME, organism-based; design: dose 5 mg/kg, route oral; conditions: read-out: BPR; summary of the method: as §2
[15] = AUC (0 to 24 hrs) in rat at 3 mg/kg, iv; assay type: ADME, organism-based; design: time < 24 hr, dose 3 mg/kg, route intravenous; conditions: plasma; summary of the method: as §3
[16] = Oral bioavailability in rat at 5 mg/kg; assay type: ADME, organism-based; conditions: in vivo; summary of the method: as §2
[17] = Cmax in rat at 3 mg/kg, iv; assay type: ADME, organism-based; design: dose 3 mg/kg, route intravenous; conditions: in vivo; summary of the method: as §3
[18] = Bioavailability in rat at 3 mg/kg, […]; assay type: ADME, organism-based; conditions: in vivo; summary of the method: as §1
[19] = Tmax in rat at 3 mg/kg, iv; assay type: ADME, organism-based; design: dose 3 mg/kg, route intravenous; conditions: in vivo; summary of the method: as §2
[20] = test system: Rattus norvegicus; assay: Volume of distribution at steady state in rat at 5 mg/kg, po; assay type: ADME, organism-based; design: dose 5 mg/kg, route oral; conditions: in vivo; summary of the method: as §2
[21] = Oral bioavailability in rat; assay type: ADME, organism-based; conditions: in vivo; summary of the method: as §2

In the case of `CCC(CC)Nc1nc(C)c(-c2ccc(OC(F)(F)F)cc2O[14CH3])nc1OC`, the Drug uptake [1] is reported as “Active”.

`CCc1nc(-c2ccc(Cl)cc2Cl)c(CC)nc1NC(CC)CC` showed a clearance [2] of 16 mL/min/kg, a Vd [3] of 6.5 L/kg and an AUC(0-t) at 24 h [4] of 4310 ng·h/mL. It also gave a Ki [5] of 4.1 nM, a CL/F [6] of 16 mL/min/kg and a half-life [7] of 4.9 h. For the same molecule, the half-life [8] was 0.283 h, the Cmax [9] was 627 ng/mL and the Kp [10] was 2.5. It also gave a half-life [11] of 4.2 min, a Tmax [12] of 1.3 h and a half-life [13] of 4.9 h. The Kp [14] was 2.5, the AUC(0-t) at 24 h [15] was 4310 ng·h/mL and the bioavailability [16] was 83%. For the same molecule, the Cmax [17] was 627 ng/mL, the bioavailability [18] was 83% and the Tmax [19] was 1.3 h. It also gave a Vdss [20] of 6.5 L/kg.

With `CCC(CC)Oc1c(C)nc(-c2c(OC)cc(Cl)cc2OC)nc1OC` the bioavailability [21] was 6%.
